Assay outcomes (PubChem)
An excerpt weighted towards active compounds, which were near 2% of everything screened.
ATG4B inh = ATG4B (human) cysteine protease inhibition; hit rate 0.51% among 340,000; ATG4B cleavage of LC3-PLA2, NBD-HPC fluorescence, 1 h; AID 504462; inhibition, % at 8.33 µM; Q9Y4P1; in the data active = inhibition above about 40%
MIN6 prolif = induces beta-cell replication in MIN6 cells; hit rate 0.29% among 330,000; MIN6 cells proliferation, ATPlite luminescence, 48 h; cells starved in 0.2% serum; 100% = growth in 10% serum; proliferation, % at 10 µM; AID 2380;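 active = compounds whose signal lies at least 3.5 SD above the mean of all wells on their plate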;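 also: 0% = DMSO-treated cells in low-serum medium and 100% = 10% serum control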
VIM-2 inh = blocks Pseudomonas aeruginosa VIM-2 metallo-beta-lactamase. AID 1527. purified VIM-2, nitrocefin hydrolysis, epi-absorbance fluorescence. inhibition, % at 5.6 µM. hit rate 0.89% among 290,000;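 active = inhibition above the mean of all tested compounds plus 3 SD, cutoff set per screening run, cut at about 7.5% in these data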;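 also: red hydrolysis product quenches plate fluorescence so inhibitors raise well fluorescence; 0% = enzyme with DMSO and 100% = DMSO without enzyme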
IMP-1 inhibitor = blocks Pseudomonas aeruginosa IMP-1 metallo-beta-lactamase; purified IMP-1, nitrocefin hydrolysis, epi-absorbance fluorescence; inhibition, % at 5.6 µM; hit rate 0.45% among 290,000; AID 1556;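 active = inhibition above the mean plus 3 SD of all compounds in the same screening run, cut at about 4.5% in these data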;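 also: 0% = IMP-1 with DMSO and 100% = DMSO wells lacking enzyme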
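System – purified recombinant IMP-1 beta-lactamase · Input – IMP-1 dispensed at 0.2 nM · Timing – 15 min preincubation plus 25 min reaction at 25 °C · Signal – Epi-absorbance fluorescence, 480 nm excitation, 530 nm emission · Measure – percent IMP-1 inhibition derived from blank-referenced optical density · Controls – Enzyme-plus-DMSO low control, enzyme-free DMSO high control · Replication – singlicate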
PvdQ acylase = blocks Pseudomonas aeruginosa PvdQ acylase activity | purified PvdQ acylase, fluorescence plate reader | inhibition, % at 10 µM | hit rate 0.063% among 340,000 | AID 488965; in the data active = inhibition above about 30%, passing the limit was not always enough;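 also: 0% = vehicle neutral wells and 100% = reference inhibitor wells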
HKDC1 inh = HKDC1 (human) hexokinase inhibition | Q2TB90 | recombinant HKDC1, G6PDH/diaphorase resazurin coupled fluorescence | inhibition, % at 20 µM | hit rate 0.16% among 340,000 | AID 493160;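 active = inhibition above about 35% when tested at 20 µM, limit read from the data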;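 also: plate controls were DMSO wells with enzyme for no effect and DMSO wells lacking enzyme for full effect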
Target sequence (Q2TB90 whole entry, looked up): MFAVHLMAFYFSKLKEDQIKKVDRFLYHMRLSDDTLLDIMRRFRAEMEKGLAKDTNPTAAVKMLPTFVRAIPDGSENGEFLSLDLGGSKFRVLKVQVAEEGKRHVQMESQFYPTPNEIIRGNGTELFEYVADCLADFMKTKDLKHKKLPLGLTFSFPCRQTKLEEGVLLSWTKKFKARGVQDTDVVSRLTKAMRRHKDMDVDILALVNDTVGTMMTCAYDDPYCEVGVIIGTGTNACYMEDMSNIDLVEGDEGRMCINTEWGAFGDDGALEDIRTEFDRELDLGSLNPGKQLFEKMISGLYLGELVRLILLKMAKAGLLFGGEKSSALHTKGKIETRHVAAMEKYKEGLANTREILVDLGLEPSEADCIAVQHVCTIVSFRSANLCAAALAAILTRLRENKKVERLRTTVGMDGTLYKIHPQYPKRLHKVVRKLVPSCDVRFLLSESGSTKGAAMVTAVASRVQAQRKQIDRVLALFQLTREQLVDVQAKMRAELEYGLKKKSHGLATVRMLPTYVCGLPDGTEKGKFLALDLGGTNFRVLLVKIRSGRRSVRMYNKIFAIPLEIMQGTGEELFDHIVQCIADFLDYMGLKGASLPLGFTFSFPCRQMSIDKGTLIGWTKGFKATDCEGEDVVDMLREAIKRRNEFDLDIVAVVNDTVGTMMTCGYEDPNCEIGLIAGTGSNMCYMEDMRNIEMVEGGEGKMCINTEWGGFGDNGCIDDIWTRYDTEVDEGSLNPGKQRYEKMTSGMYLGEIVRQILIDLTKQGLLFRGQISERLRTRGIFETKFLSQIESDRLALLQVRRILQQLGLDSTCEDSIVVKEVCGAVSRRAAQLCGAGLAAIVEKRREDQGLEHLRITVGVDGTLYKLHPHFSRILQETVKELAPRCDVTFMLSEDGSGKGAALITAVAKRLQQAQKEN
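Test system: recombinant HKDC1 (HK5) hexokinase enzyme, produced in-house / Doses: 20 µM test compound, 1% DMSO / Timing: 90 min, room temperature / Detection: G6PDH/diaphorase-coupled fluorescence, 1 mM NADP, 100 µM resazurin, 525/613 nm / Control set: DMSO wells with and without enzyme mix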
Numbers without * were called inactive.

Cc1ccsc1/C=C1\C(=O)NC(=S)N(C)C1=O was read as ATG4B inh 5.2, MIN6 prolif -5.6, VIM-2 inh 1.1, IMP-1 inhibitor 1.9, PvdQ acylase -15.4 and HKDC1 inh 5.0.
CNc1ccc2nc3ccccc3[n+](C)c2c1 was read as ATG4B inh 0.6, MIN6 prolif -4.9, VIM-2 inh 8.0*, IMP-1 inhibitor -8.3, PvdQ acylase -10.1 and HKDC1 inh 17.3.
For Nc1c2c(nc3sc4c(c13)CCCC4)CCCC2 the results were ATG4B inh 8.7, MIN6 prolif -2.7, VIM-2 inh 12.2*, IMP-1 inhibitor -4.4, PvdQ acylase -13.8 and HKDC1 inh -9.1.
Cc1cc(=O)oc2cc(OCC(=O)N3CCN(Cc4ccc5c(c4)OCO5)CC3)ccc12 was read as ATG4B inh -5.0, MIN6 prolif 1.9, VIM-2 inh 9.7*, IMP-1 inhibitor -0.3, PvdQ acylase 6.0 and HKDC1 inh -0.2.
Screening COc1ccc(C(C)=O)cc1CC(C(=O)c1ccc(Br)cc1)N(C)C (centres undefined) returned ATG4B inh -4.5, MIN6 prolif 0.1, VIM-2 inh 1.8, IMP-1 inhibitor 6.0*, PvdQ acylase 6.4 and HKDC1 inh 8.0.
CC1(C)OC(c2ccccc2)=C/C(=C/C=C2C(=O)NC(=O)NC2=O)O1 was read as ATG4B inh -0.3, MIN6 prolif -1.9, VIM-2 inh 4.9, IMP-1 inhibitor 4.6*, PvdQ acylase 13.9 and HKDC1 inh 1.1.
For Cc1ccccc1-n1c(-c2ccc([N+](=O)[O-])cc2)nc2ccccc2c1=O the results were ATG4B inh 21.6, MIN6 prolif 2.2, VIM-2 inh -1.0, IMP-1 inhibitor -2.7, PvdQ acylase -10.2 and HKDC1 inh -10.9.
`Cc1cc(N2CCCCC2)ccc1C=C1C(=O)N(C)C(=S)N(C)C1=O` gave ATG4B inh -7.6, MIN6 prolif -5.0, VIM-2 inh 4.0, IMP-1 inhibitor 7.4*, PvdQ acylase -8.9 and HKDC1 inh -3.2.
COc1ccc(CNC(=O)CCC(=O)N2C[C@H]3C[C@H](C2)c2cccc(=O)n2C3)cc1 was read as ATG4B inh -23.8, MIN6 prolif -0.9, VIM-2 inh -3.1, IMP-1 inhibitor -1.3, PvdQ acylase 1.8 and HKDC1 inh -6.9.
`Cc1cc(=O)oc2cc(OCC(=O)N3CCN(Cc4ccccc4)CC3)ccc12` gave ATG4B inh -2.5, MIN6 prolif 2.8, PvdQ acylase -1.1 and HKDC1 inh -1.6.
For O=C1C(=O)c2cccc3cccc1c23 the results were ATG4B inh 4.6, MIN6 prolif -4.5, VIM-2 inh -0.1, IMP-1 inhibitor 5.1*, PvdQ acylase -15.3 and HKDC1 inh 11.2.
`CC(=O)c1ccc2c(c1)C1C(Cl)C(Sc3ccccc3[N+](=O)[O-])CC1C(c1ccccc1)N2` (centres undefined) gave ATG4B inh -0.5, MIN6 prolif -5.8, VIM-2 inh 3.1, IMP-1 inhibitor 5.7*, PvdQ acylase 11.2 and HKDC1 inh 9.3.
C=CCn1c(O)c(C(C)=NC2CCN(Cc3ccccc3)CC2)c(=O)[nH]c1=O was read as ATG4B inh -10.4, MIN6 prolif 0.5, VIM-2 inh 8.7*, IMP-1 inhibitor -2.9 and HKDC1 inh -4.4.
`CCC[N+]12CCC(CC1)C(C(O)(c1ccccc1)c1ccccc1)C2` (centres undefined) gave ATG4B inh -0.1, MIN6 prolif -1.6, VIM-2 inh -2.5, IMP-1 inhibitor -2.9, PvdQ acylase -7.5 and HKDC1 inh -3.7.
Screening Cc1ccc(-c2nc(N(C)C3CCN(C)CC3)c3ccccc3n2)cc1 returned ATG4B inh -2.9, MIN6 prolif -4.3, VIM-2 inh 10.9*, IMP-1 inhibitor -3.2, PvdQ acylase 2.5 and HKDC1 inh -5.6.
Screening C=CCn1c(O)c(C(C)=NC2CC2)c(=O)[nH]c1=O returned ATG4B inh 1.4, MIN6 prolif -0.1, VIM-2 inh -3.0, IMP-1 inhibitor -2.8, PvdQ acylase 4.7 and HKDC1 inh -5.8.
For CC1=C2C(=O)C3C(CC=C4CC(O)CCC43C)C2CCC12OC1CC(C)CNC1C2C (centres undefined) the results were ATG4B inh 0.1, MIN6 prolif -2.0, VIM-2 inh -0.9, IMP-1 inhibitor -2.8, PvdQ acylase -15.0 and HKDC1 inh 4.8.
O=C1C=CC(=O)C=C1 was read as ATG4B inh -3.6, MIN6 prolif -5.5, PvdQ acylase -22.6 and HKDC1 inh 48.3*.
COC(=O)C1=C(c2cccc(C#N)c2)C[C@@H]2CC[C@H]1N2C(=O)NCCOc1ccc(OC)cc1 was read as ATG4B inh -0.2, MIN6 prolif -0.3, PvdQ acylase -15.8 and HKDC1 inh -7.8.
COC(=O)C1=C(c2cc3ccccc3s2)C[C@@H]2CC[C@H]1N2C(=O)NC1CCCCC1 was read as ATG4B inh 11.2, MIN6 prolif 6.5, PvdQ acylase 3.5 and HKDC1 inh 7.4.
For C=CCCC1(CC)C(=O)NC(=S)NC1=O the results were ATG4B inh 13.2, PvdQ acylase -9.5 and HKDC1 inh 0.0.
`C[N+]12CCC(CC1)C(C(O)(c1ccccc1)c1cccs1)C2` (centres undefined) gave ATG4B inh 2.1, MIN6 prolif -1.4, VIM-2 inh -1.6, IMP-1 inhibitor 11.8*, PvdQ acylase -14.1 and HKDC1 inh 4.9.
For O=P(O)(O)Cc1ccccc1OP(=O)(c1ccccc1)c1ccccc1 the results were ATG4B inh 4.2, MIN6 prolif -1.9, VIM-2 inh 9.9*, IMP-1 inhibitor -1.9, PvdQ acylase 1.6 and HKDC1 inh 2.0.
CCOc1ccccc1C1SCC(=O)Nc2c1c(=O)[nH]n2C(CC)CC (centres undefined) was read as ATG4B inh -13.7, MIN6 prolif -3.8, VIM-2 inh 10.7*, IMP-1 inhibitor -1.1, PvdQ acylase -12.8 and HKDC1 inh -4.3.
For Cc1c(C=C2C(=O)N(C)C(=S)N(C)C2=O)c2ccccc2n1CC(=O)NCC1CCCO1 (centres undefined) the results were ATG4B inh 0.7, MIN6 prolif -6.6, VIM-2 inh -3.9, IMP-1 inhibitor 19.3*, PvdQ acylase -25.0 and HKDC1 inh 4.8.
CC(=O)c1ccc2c(c1)C1C(Cl)C(Sc3ccccc3[N+](=O)[O-])CC1C(c1ccccc1[N+](=O)[O-])N2 (centres undefined) was read as ATG4B inh 12.6, MIN6 prolif -6.5, VIM-2 inh -1.5, IMP-1 inhibitor 1.4, PvdQ acylase -17.3 and HKDC1 inh 15.6.
`CCCC(C)n1[nH]c(=O)c2c1NC(=O)CSC2c1ccccc1` (centres undefined) gave ATG4B inh -2.9, MIN6 prolif -1.5, VIM-2 inh -0.7, IMP-1 inhibitor -2.4, PvdQ acylase -9.1 and HKDC1 inh -8.0.
